Measurements from ChEMBL document CHEMBL4765234 (J Med Chem, 2016).
pEC50, pKi: −log10 of the molar value. Calls of active or inactive are those of the source. The calls are words filed in the database; no cut-off is given here.

Experiments:
[1] = Protein binding in plasma (unknown origin) by equilibrium dialysis method; assay type: ADME, cell-free; details: human, read-out: PPB
Outline: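 Plasma protein binding measured by equilibrium dialysis.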

[2] = biological target: T1, Peroxisome proliferator-activated receptor gamma (Homo sapiens) (UniProt P37231); assay: Displacement of [3H]-[…] from PPARgamma (unknown origin) expressed in baculovirus infected Sf9 insect cells upto 30 uM measured after 10 hrs by microbeta scintillation counting analysis; details: dose microM <=30, time 10.0 hrs
T1 sequence (whole entry): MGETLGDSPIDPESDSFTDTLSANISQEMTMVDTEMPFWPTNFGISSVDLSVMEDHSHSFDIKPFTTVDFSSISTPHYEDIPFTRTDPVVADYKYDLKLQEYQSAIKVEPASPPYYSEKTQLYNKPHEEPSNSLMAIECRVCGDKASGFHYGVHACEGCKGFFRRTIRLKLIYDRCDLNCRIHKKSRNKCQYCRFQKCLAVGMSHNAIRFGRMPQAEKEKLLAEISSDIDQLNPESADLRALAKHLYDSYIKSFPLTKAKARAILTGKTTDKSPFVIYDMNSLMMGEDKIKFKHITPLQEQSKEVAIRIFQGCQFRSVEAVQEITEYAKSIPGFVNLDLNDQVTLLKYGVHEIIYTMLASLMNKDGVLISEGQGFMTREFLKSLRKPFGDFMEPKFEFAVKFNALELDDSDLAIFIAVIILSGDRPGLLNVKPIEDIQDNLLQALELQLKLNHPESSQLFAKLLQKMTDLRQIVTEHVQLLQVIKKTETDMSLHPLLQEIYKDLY
Outline: (§1)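 Scintillation proximity assay. Sf9 lysates with baculovirus-expressed PPARα (0.3 μg), PPARδ (0.5 μg) or PPARγ (1.25 μg), each with RXRα, were bound via biotinylated DR2 oligo (0.126 nM) to streptavidin yttrium silicate beads. Buffer was HEPES pH 7.8 with KCl, MgCl2, DTT, CHAPS, 14% glycerol and salmon sperm DNA. A 3H reference agonist ligand was used, with 11 compound concentrations, for 10 h. Nonspecific binding was defined with 10000 nM unlabeled reference. Ki was derived from IC50.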

[3] = biological target: T2, Peroxisome proliferator-activated receptor alpha (Homo sapiens) (UniProt Q07869); assay: Displacement of [3H]-[…] from PPARalpha (unknown origin) expressed in baculovirus infected Sf9 insect cells upto 30 uM measured after 10 hrs by microbeta scintillation counting analysis; details: dose microM <=30, time 10.0 hrs; outline: as §1
T2 sequence (whole entry): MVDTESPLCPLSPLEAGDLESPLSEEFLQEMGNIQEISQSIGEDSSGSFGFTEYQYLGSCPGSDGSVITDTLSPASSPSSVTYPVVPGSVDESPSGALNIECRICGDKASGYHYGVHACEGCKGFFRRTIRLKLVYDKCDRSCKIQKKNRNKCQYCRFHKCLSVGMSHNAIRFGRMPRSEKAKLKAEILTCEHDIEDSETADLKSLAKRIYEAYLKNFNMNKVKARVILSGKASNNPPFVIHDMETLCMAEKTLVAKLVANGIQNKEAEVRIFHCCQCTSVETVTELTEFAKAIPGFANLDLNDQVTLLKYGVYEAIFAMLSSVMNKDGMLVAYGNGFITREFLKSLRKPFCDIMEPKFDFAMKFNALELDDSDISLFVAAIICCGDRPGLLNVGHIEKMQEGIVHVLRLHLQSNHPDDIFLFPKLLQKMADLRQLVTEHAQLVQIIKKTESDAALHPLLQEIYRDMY

[4] = biological target: Free fatty acid receptor 1 (Rattus norvegicus) (UniProt Q8K3T4); assay: Agonist activity at Prolink-tagged rat GPR40 fused with EA-tagged beta-arrestin expressed in human U2OS cells assessed as induction of beta-arrestin recruitment measured after 90 mins by beta-galactosidase based PathHunter assay relative to control; assay type: cell-based; details: filed as agonist
Sequence of Free fatty acid receptor 1 (Rattus norvegicus) (Q8K3T4 whole entry, the tested form may be a part): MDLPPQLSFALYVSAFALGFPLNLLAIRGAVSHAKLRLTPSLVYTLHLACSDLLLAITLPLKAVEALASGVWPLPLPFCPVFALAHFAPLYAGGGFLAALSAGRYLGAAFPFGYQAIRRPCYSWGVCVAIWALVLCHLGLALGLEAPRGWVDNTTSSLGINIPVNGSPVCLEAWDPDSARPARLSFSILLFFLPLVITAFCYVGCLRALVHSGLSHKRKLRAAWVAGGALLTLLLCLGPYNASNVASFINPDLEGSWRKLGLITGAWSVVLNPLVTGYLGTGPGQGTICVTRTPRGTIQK
Outline: (§2)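 PathHunter β-gal complementation. Cells were incubated overnight at 5000/well in medium with 1% heat-inactivated FBS. Compound was added as a 20-point 2-fold series from a top final of 100 μM (1% DMSO) for 90 min at 37 °C, followed by detection reagents and chemiluminescence read after 1 h at rt.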

[5] = biological target: T3, Free fatty acid receptor 1 (Homo sapiens, UniProt O14842); assay: Agonist activity at human recombinant full-length Prolink-tagged GPR40 fused with EA-tagged beta-arrestin expressed in human HEK293 cells assessed as induction of beta-arrestin recruitment measured after 90 mins by beta-galactosidase based PathHunter assay relative to control; assay type: cell-based; details: filed as agonist; outline: as §2
T3 sequence (O14842 whole entry, the tested form may be a part): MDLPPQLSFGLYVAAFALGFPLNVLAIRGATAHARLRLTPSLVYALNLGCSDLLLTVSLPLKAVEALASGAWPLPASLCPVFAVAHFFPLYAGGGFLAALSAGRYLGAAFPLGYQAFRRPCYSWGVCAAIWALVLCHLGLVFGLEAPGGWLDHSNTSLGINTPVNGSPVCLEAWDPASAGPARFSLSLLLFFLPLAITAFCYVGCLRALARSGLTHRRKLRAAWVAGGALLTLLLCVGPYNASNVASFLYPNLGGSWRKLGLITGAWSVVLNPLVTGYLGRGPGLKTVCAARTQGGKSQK

[6] = biological target: T3, Free fatty acid receptor 1; assay: Agonist activity at human recombinant full length GPR40 overexpressed in human HEK293 cells assessed as increase in intracellular calcium level measured over 3 mins by calcium 4 dye based FLIPR assay; assay type: functional, cell-based
Outline: (§3)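 HEK293 cells overexpressing hGPR40 (25K/well) were cultured overnight in DMEM/F12 with 0.2% FBS and geneticin. Compound was tested at 40 μM–0.1 nM final (20-point, 1% DMSO), and FLIPR fluorescence was read over 3 min.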

[7] = biological target: Free fatty acid receptor 1 (Mus musculus) (UniProt Q76JU9); assay: Agonist activity at Prolink-tagged mouse GPR40 fused with EA-tagged beta-arrestin expressed in human U2OS cells assessed as induction of beta-arrestin recruitment measured after 90 mins by beta-galactosidase based PathHunter assay relative to control; assay type: cell-based; details: filed as agonist; outline: as §2
Sequence of Free fatty acid receptor 1 (Mus musculus) (Q76JU9 whole entry, the tested form may be a part): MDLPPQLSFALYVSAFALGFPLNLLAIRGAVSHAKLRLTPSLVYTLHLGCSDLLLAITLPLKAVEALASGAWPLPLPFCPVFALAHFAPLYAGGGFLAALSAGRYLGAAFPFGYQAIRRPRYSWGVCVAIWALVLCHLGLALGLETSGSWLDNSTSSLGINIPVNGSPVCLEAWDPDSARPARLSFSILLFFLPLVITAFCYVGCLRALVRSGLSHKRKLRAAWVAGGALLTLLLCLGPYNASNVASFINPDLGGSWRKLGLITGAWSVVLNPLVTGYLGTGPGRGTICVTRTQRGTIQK

[8] = biological target: T3, Free fatty acid receptor 1; assay: Agonist activity at human recombinant full length GPR40 overexpressed in human HEK293 cells assessed as increase in intracellular calcium level measured over 3 mins by calcium 4 dye based FLIPR assay relative to 100 uM linoleic acid; assay type: functional, cell-based; details: filed as agonist; outline: as §3
[9] = biological target: T3, Free fatty acid receptor 1; assay: Agonist activity at human recombinant full-length Prolink-tagged GPR40 fused with EA-tagged beta-arrestin expressed in human HEK293 cells assessed as induction of beta-arrestin recruitment measured after 90 mins by beta-galactosidase based PathHunter assay; assay type: cell-based; outline: as §2
[10] = biological target: Free fatty acid receptor 1 (Mus musculus, UniProt Q76JU9); assay: Agonist activity at Prolink-tagged mouse GPR40 fused with EA-tagged beta-arrestin expressed in human U2OS cells assessed as induction of beta-arrestin recruitment measured after 90 mins by beta-galactosidase based PathHunter assay; assay type: cell-based; outline: as §2
Sequence of Free fatty acid receptor 1 (Mus musculus, UniProt Q76JU9) (Q76JU9 whole entry, the tested form may be a part): as above

[11] = biological target: Free fatty acid receptor 1 (Rattus norvegicus, UniProt Q8K3T4); assay: Agonist activity at Prolink-tagged rat GPR40 fused with EA-tagged beta-arrestin expressed in human U2OS cells assessed as induction of beta-arrestin recruitment measured after 90 mins by beta-galactosidase based PathHunter assay; assay type: cell-based; outline: as §2
Sequence of Free fatty acid receptor 1 (Rattus norvegicus, UniProt Q8K3T4) (Q8K3T4 whole entry, the tested form may be a part): as the sequence (Q8K3T4 whole entry, the tested form may be a part) above

[12] = biological target: T4, Peroxisome proliferator-activated receptor delta (Homo sapiens) (UniProt Q03181); assay: Displacement of [3H]-[…] from PPARdelta (unknown origin) expressed in baculovirus infected Sf9 insect cells upto 30 uM measured after 10 hrs by microbeta scintillation counting analysis; details: dose microM <=30, time 10.0 hrs; outline: as §1
T4 sequence (whole entry): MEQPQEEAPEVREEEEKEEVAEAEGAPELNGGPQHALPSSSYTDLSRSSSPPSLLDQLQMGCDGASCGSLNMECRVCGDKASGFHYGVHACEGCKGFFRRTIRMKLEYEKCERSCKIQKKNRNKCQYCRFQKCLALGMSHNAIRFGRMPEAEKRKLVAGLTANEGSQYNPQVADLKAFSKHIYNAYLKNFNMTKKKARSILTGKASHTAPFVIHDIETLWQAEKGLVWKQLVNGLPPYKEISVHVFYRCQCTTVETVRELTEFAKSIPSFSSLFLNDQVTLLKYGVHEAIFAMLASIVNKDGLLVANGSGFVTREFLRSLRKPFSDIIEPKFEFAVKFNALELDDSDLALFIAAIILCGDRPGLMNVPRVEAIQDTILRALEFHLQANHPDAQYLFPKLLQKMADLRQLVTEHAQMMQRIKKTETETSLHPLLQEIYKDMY

[13] = biological target: T3, Free fatty acid receptor 1; assay: Displacement of [3H]-TAK-875 from human recombinant full-length GPR40 expressed in human HEK293 cell membrane incubated for 2 hrs by solid scintillation counting method; assay type: cell membranes
[14] = biological target: T3, Free fatty acid receptor 1; assay: Agonist activity at human recombinant full length GPR40 overexpressed in human HEK293 cells assessed as increase in inositol phosphate accumulation in presence of terbium cryptate-labeled anti IP1/d2-labelled IP1 measured after 120 mins by HTRF assay; assay type: functional, cell-based
Outline: (§4)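 HEK293 hGPR40 cells (20K/well) were cultured overnight, washed, and held in IP1 stimulation buffer. IP-1 was measured by competitive HTRF immunoassay with terbium cryptate anti-IP1 mAb and d2-labelled IP1.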

[15] = biological target: T3, Free fatty acid receptor 1; assay: Agonist activity at human recombinant full length GPR40 overexpressed in human HEK293 cells assessed as increase in inositol phosphate accumulation in presence of terbium cryptate-labeled anti IP1/d2-labelled IP1 measured after 120 mins by HTRF assay relative to AMG837; assay type: functional, cell-based; details: filed as agonist; outline: as §4

Structure (SMILES)	fraction unbound [1]	Activity [2]	Activity [3]	Emax [4]	Emax [5]	pEC50 [6]	Emax [7]	Emax [8]	pEC50 [9]	pEC50 [10]	pEC50 [11]	Activity [12]	pKi [13]	pEC50 [14]	Emax [15]
CC#C[C@@H](CC(=O)O)c1ccc(OCc2ccc(CN3CCC4(CC3)CC(=O)c3ccccc3O4)cc2)cc1	< 0.01	inactive	inactive	159%	147%	7.19	141%	56%	7.59	8.68	8.35	inactive	7.80	8.08	228%
CC#C[C@@H](CC(=O)O)c1ccc(OCc2sc(CN3CCC4(C=Cc5ccccc54)CC3)nc2C)cc1	< 0.01	inactive	inactive	73%	100%	7.77	97%	53%	6.28	7.74	7.00	inactive	7.00	7.14	97%
CC#C[C@@H](CC(=O)O)c1ccc(OCc2ncc(CN3CCC4(C=Cc5ccccc54)CC3)s2)cc1	< 0.01	inactive	inactive	109%	117%	8.55	115%	63%	7.08	8.14	7.64	inactive	6.89	7.92	129%
CC#C[C@@H](CC(=O)O)c1ccc(OCc2ccc(CN3CCC4(C=Cc5ccccc54)CC3)o2)cc1	< 0.01	inactive	inactive	117%	121%	8.80	121%	59%	7.21	8.68	8.38	inactive	7.70	7.66	127%
CC#C[C@H](CC(=O)O)c1ccc(OCc2ccc(CN3CCC4(C=Cc5ccccc54)CC3)cc2)cc1	< 0.01	inactive	inactive	101%	95%	5.55	100%	46%	6.27	7.22	6.92	inactive	6.51	6.44	166%
CC#C[C@@H](CC(=O)O)c1ccc(OCc2ccc(CN3CCC4(C=Cc5ccccc54)CC3)c(C(F)(F)F)c2)cc1	< 0.01	inactive	inactive	135%	132%	7.70	146%	55%	8.96	9.08	8.96	inactive	8.96	8.72	255%
CC#C[C@@H](CC(=O)O)c1ccc(OCc2ccc(CN3CCC4(C=Cc5ccccc54)CC3)c(C)c2)cc1	< 0.01	inactive	inactive	146%	150%	7.64	147%	47%	8.77	9.38	9.27	inactive	8.89	8.38	206%
CC#C[C@@H](CC(=O)O)c1ccc(OCc2ccc(CN3CCC4(CC3)CN(C)c3ccc(C)cc34)cc2)cc1	< 0.01	inactive	inactive	138%	121%	7.21	145%	60%	7.60	8.70	8.34	inactive	7.85	8.46	231%
CC#C[C@@H](CC(=O)O)c1ccc(OCc2ccc(CN3CCC4(CC3)CN(c3ccccc3)c3ccccc34)cc2)cc1	< 0.01	inactive	inactive	132%	116%	7.68	130%	53%	8.82	9.21	9.08	inactive	8.82	8.68	226%
CC#C[C@@H](CC(=O)O)c1ccc(OCc2ccc(CN3CCC4(C=Cc5ccccc54)CC3)c(F)c2)cc1	< 0.01	inactive	inactive	145%	135%	7.77	148%	51%	8.03	8.92	8.89	inactive	8.40	8.64	210%
